# TAAR1 antag = human TAAR1 antagonists, primary screen, Fluo-8 calcium fluorescence, CHO RD-HGA16 cells; Trace amine-associated receptor 1 (Homo sapiens), Q96RJ0; antagonist; inhibition, % at 3 µM; 360,000 compounds, 1.5% hits;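 active = inhibition above a per-plate cutoff, the mean inhibition of test compounds on that plate plus 3 SD, cut at about 49% in these data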;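 note: 0% = DMSO plus EC80 beta-PEA response and 100% = DMSO alone without agonist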
#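 Test system: hTAAR1-expressing CHO RD-HGA16 cells, Gα16-coupled; Probe or stimulus: EC80 β-phenethylamine stimulus; Compound dosing: single nominal final test compound concentration of 3 µM; Timing: 140 s kinetic read after compound, 140 s after agonist; Signal: Fluo-8 calcium-sensitive fluorescence; Measure: % inhibition of agonist calcium response; Controls: DMSO and EC80 PEA controls.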
# OX1R antag-1 = OX1R (HCRTR1) antagonists, primary screen, fluorescence, CHO/OX1R cells, Fluo-8 calcium, orexin A | 330,000 compounds, 0.43% hits | AID 434989, 2010 | inhibition, % at 5 µM | Fluo-8 calcium fluorescence;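 active = inhibition above its plate's threshold, mean inhibition of all tested compounds on the plate plus 3 SD, cut at about 37% in these data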;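 note: 0% = orexin A challenge wells and 100% = SB-334867-A antagonist wells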
# Target sequence (O43613 whole entry, looked up): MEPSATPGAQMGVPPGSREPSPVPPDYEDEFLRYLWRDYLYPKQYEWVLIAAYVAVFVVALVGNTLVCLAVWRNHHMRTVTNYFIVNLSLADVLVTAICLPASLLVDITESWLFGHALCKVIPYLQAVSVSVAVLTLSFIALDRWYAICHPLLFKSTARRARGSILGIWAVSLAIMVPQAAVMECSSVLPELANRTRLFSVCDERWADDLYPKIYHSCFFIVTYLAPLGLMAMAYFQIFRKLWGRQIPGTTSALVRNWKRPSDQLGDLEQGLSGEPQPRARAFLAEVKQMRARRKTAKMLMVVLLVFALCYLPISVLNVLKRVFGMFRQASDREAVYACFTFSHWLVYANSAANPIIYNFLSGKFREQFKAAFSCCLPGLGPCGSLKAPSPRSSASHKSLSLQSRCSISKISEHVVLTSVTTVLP
# OX1R antag-2 = antagonists of human orexin 1 receptor (OX1R). Orexin/Hypocretin receptor type 1 (Homo sapiens), O43613. OX1R-expressing cells, FRET antagonist read-out. 330,000 compounds, 1.8% hits. inhibition, % at 6.6 µM; in the data active = inhibition mostly above about 38%, no sharp cut-off; inactive = mostly below about 40%;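 note: 0% = agonist challenge alone and 100% = reference antagonist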
# GPR7 antag = GPR7 receptor antagonists, primary screen, cell-based, fluorescence, single concentration; 290,000 compounds, 1.1% hits; AID 1861, 2009; inhibition, % at 4.4 µM; GPR7-expressing cells, fluorescence antagonist assay; Neuropeptides B/W receptor type 1 (Homo sapiens), P48145; in the data active = inhibition above about 16%, passing the limit was not always enough;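 note: cells stimulated with the agonist NPW; 0% = agonist with vehicle and 100% = vehicle without agonist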
# CHO parental Ca = ATP-evoked calcium signal inhibitors, parental CHO, primary screen, counter-screen for OX1R antagonist project, cell-based, fluorescence, Fluo-8 calcium dye | inhibition, % at 5.6 µM | parental CHO-K1, ATP-induced calcium, Fluo-8 fluorescence | 330,000 compounds, 0.63% hits;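 active = inhibition above that plate's mean sample inhibition plus 3 SD, cut at about 26% in these data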;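 note: 0% = ATP-challenged DMSO wells and 100% = DMSO wells without ATP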
#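 Measured by: calcium-sensitive Fluo-8 fluorescence / Test system: CHO parental line / Controls: ATP-challenged DMSO wells low, unchallenged DMSO wells high / Measure: % inhibition / Compound: single nominal dose of 5.6 µM per compound / Replicates: single well per compound, no replicates / Reagent: ATP as calcium-mobilizing challenge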
# TAAR1 ag = human TAAR1 agonists, primary screen, Fluo-8 calcium fluorescence, CHO RD-HGA16 cells; Trace amine-associated receptor 1 (Homo sapiens), Q96RJ0; vehicle wells 0%, saturating PEA agonist 100%; activation, % at 3 µM; 360,000 compounds, 0.99% hits; AID 624467, 2012;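 active = activation above the mean activation of all test compounds in the run plus 3 SD, cut at about 38% in these data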
#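 Assay system – CHO-derived RD-HGA16 cells with stable Gα16 and human TAAR1 · Compound dosing – one-point dosing at 3 µM (nominal) · Incubation – 17-24 h seeding, 75 min 37 °C dye, 30 min RT · Measured by – kinetic Fluo-8 calcium fluorescence · Control set – DMSO vehicle as 0%, PEA at EC100 as 100% · Repeats – single well for each compound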
# nonsel antag count = nonselective antagonists in TAAR1 counter-screen cells, counter-screen for hTAAR1 antagonist project, cell-based, fluorescence, calcium; shares compounds with TAAR1 antag; counterscreen cell line, antagonist mode; inhibition, % at 3 µM; 2,400 compounds, 77% hits; AID 651780, 2012; in the data active = inhibition above about 22%;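 note: CHO-Ga16 host cells stimulated with ATP at an EC80 level; 0% = agonist EC80 plus vehicle and 100% = vehicle without agonist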
# TAAR1 antag conf = human TAAR1 antagonists, retest of hits, confirmation, cell-based, fluorescence | shares compounds with TAAR1 antag | TAAR1-expressing cells, fluorescence antagonist read-out | inhibition, % at 3 µM | 2,400 compounds, 40% hits; in the data active = inhibition above about 49%;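 note: CHO-Ga16 host cells challenged with agonist PEA near its EC80; 0% = agonist at EC80 plus vehicle and 100% = vehicle with no agonist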
# Ga16 ag counter = calcium activation in Ga16-expressing cells, counter-screen for TAAR1 antagonist project, cell-based, fluorescence | shares compounds with TAAR1 antag | agonist counterscreen | activation, % at 3 µM | 2,400 compounds, 18% hits; in the data active = activation above about 12%;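 note: 0% = vehicle wells and 100% = saturating stimulus response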
# TAAR1 ag counter = TAAR1 activation by candidate antagonists – cell-based, fluorescence, counter-screen for TAAR1 antagonist project; shares compounds with TAAR1 antag; hTAAR1 cell line, agonist mode; activation, % at 3 µM; 2,400 compounds, 2% hits; AID 651955, 2012; in the data active = activation above about 37%;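 note: CHO cells stably expressing TAAR1 with calcium dye readout; 0% = DMSO vehicle and 100% = full agonist response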
# An asterisk follows results filed as active; / = not tested or not shown. This is a sample that favours compounds with a hit; in the whole collection about 4.6% have one here.
SMILES,TAAR1 antag,OX1R antag-1,OX1R antag-2,GPR7 antag,CHO parental Ca,TAAR1 ag,nonsel antag count,TAAR1 antag conf,Ga16 ag counter,TAAR1 ag counter
Oc1ccccc1C1=Nc2nc3ccccc3n2C(c2ccccc2)C1 (stereo not given),54*,-28,54,-10,-33,13,31*,28,4,-3
Nc1cccc(Oc2ccc([N+](=O)[O-])cc2)c1,-8,-1,9,3,-9,1,/,/,/,/
COc1ccc(CNC(=O)COc2cc3c(c4oc(=O)cc(C)c24)CCC(C)(C)O3)cc1OC,62*,-17,42*,9,-9,0,23*,31,4,4
CCOC(=O)Cc1csc(SCC(=O)Nc2cccc(Cl)c2)n1,25,5,34,-2,10,9,/,/,/,/
O=C(Nc1cccc(-c2csc(Nc3ccccc3)n2)c1)c1ccccc1,65*,-31,55,/,-12,10,28*,33,2,0
CCOc1ccc(C(C(=O)NCC2CCCO2)N(Cc2ccccc2)C(=O)c2snc(C(N)=O)c2N)cc1 (stereo not given),57*,-23,16,-6,-12,21,35*,57*,12*,18
Cc1ccccc1OCc1nc2ccccc2c(=O)n1/N=C/c1cn[nH]c1-c1ccccc1,64*,-21,11,-5,-18,12,27*,56*,5,7
OC(CSc1ccccc1)CN1CCN(c2ccc(Cl)cc2)CC1 (stereo not given),-21,/,/,/,/,3,/,/,/,/
OC1CCCN(C(=S)NCc2ccccc2)C1 (stereo not given),2,-2,5,-6,-6,1,/,/,/,/
CC(C)(C)c1ccc(C#C[C@@H]2C=C[C@H](O)[C@@H](COC(=O)Nc3ccccc3)O2)cc1,51*,/,/,/,/,14,26*,29,4,14
O=C(NC(=S)Nc1ccccc1N1CCCC1)c1ccco1,-9,-56,16,0,-17,6,/,/,/,/
O=C([C@H](Cc1ccccc1)NS(=O)(=O)c1ccc(Cl)cc1)N1CC[C@@]2(O)CCCC[C@H]2C1,56*,-30,22,1,-23,26,24*,46,8,9
CC1(C)CC(NC(=O)c2c(N)no[n+]2[O-])CC(C)(C)N1,-17,-12,19,-9,6,1,/,/,/,/
Cc1nn2c(C)c(C(=O)Nc3ccccc3)cnc2c1-c1ccccc1,58*,-35,5,-16,-10,14,25*,42,10,8
O=C(NNC(=S)Nc1ccccc1)c1cc(-c2cccnc2)nc2ccccc12,21,-34,25,-16,-24,7,/,/,/,/
Cc1onc(-c2c(Cl)cccc2Cl)c1C(=O)c1c[nH]c(C(=O)NCC2CCCO2)c1 (stereo not given),62*,-33,22,-7,2,26,32*,45,11,13
COC(=O)c1ccc(S(=O)(=O)N(Cc2ccccc2)Cc2ccccc2)n1C,102*,-32,9,-12,-19,0,12,10,0,-2
O=C(Nc1ccc(CN2CCOCC2)cc1)c1ccc2ccccc2c1,11,-22,1,3,-13,6,/,/,/,/
COc1nc(N)c(C#N)c(-c2ccc(N(C)CCC#N)cc2)c1C#N,81*,9,12,1,-8,26,29*,52*,17*,22
O=C(C[C@H]1C[C@H](C(=O)N2CCCCC2)[C@@]2(CCc3ccccc3)c3[nH]c4ccc(Cl)cc4c3CCN2C1=O)NCc1ccco1,-56,-26,5,/,-8,-1,/,/,/,/
COc1ccccc1NS(=O)(=O)c1cccc(C(=O)N/N=C/c2ccc3c(c2)OCCO3)c1,56*,-3,25,-5,-14,15,32*,45,10,9
O=C(c1cc(-c2ccccc2Cl)nc2ccc(Br)cc12)N1CCN(c2ccccn2)CC1,59*,-22,11,-6,-21,5,30*,47,9,21
CCn1c2ccccc2c2cc(NC(=O)c3coc(=O)c(Br)c3)ccc21,105*,-16,15,-14,-4,5,16,18,5,5
CC1CCCC(NC(=O)COC(=O)c2ccccc2[N+](=O)[O-])C1C (stereo not given),-13,-20,8,-8,-15,1,/,/,/,/
Cc1cc(C)c2c(N)c(C(=O)c3ccc(Cl)cc3Cl)sc2n1,76*,-13,16,-5,-22,2,37*,55*,7,3
SMILES,TAAR1 antag,OX1R antag-1,OX1R antag-2,GPR7 antag,CHO parental Ca,TAAR1 ag,nonsel antag count,TAAR1 antag conf,Ga16 ag counter,TAAR1 ag counter
CC1(C)C(=S)N(Cc2ccccc2)c2ccccc21,23,-20,17,-26,-14,1,/,/,/,/
CCN1CCN(C(=O)c2cc(-c3ccc(Cl)s3)nc3ccccc23)CC1,5,/,/,-8,/,20,/,/,/,/
CCCCn1c(=O)nc2n(-c3ccc(C)cc3)c3ccccc3cc-2c1=O,-18,-27,27,9,-18,-1,/,/,/,/
COc1ccc(-c2csc3nc(-c4cccnc4)nc(N4CCC(C(N)=O)CC4)c23)cc1OC,53*,-9,11,-8,-20,20,18,33,9,8
Cc1ccccc1N(CC(=O)Nc1ccc(S(=O)(=O)N2CCOCC2)cc1)S(C)(=O)=O,16,2,-2,15,10,2,/,/,/,/
O=C(N/N=C/c1cc2c(cc1Br)OCO2)c1ccccn1,-4,-26,2,-3,-30,-1,/,/,/,/
Cc1cccc(CN(CC(=O)N/N=C/c2cccs2)S(=O)(=O)c2ccc(Cl)cc2)c1,27,-18,20,-15,-10,5,/,/,/,/
COc1cccc(C(=O)Nc2c(C(N)=O)oc3ccccc23)c1,56*,6,77*,-8,-15,12,24*,41,7,9

# Bioassay records deposited in PubChem by The Scripps Research Institute Molecular Screening Center.
